Test results reported in ChEMBL document CHEMBL4477233, “Discovery of novel TAOK2 inhibitor scaffolds from high-throughput screening” (Bioorg Med Chem Lett, 2016).
The source made the active and inactive calls. The rule behind the calls is not given here.

What was measured:
[1] = biological target: Mitogen-activated protein kinase 8 (Homo sapiens) (UniProt P45983); assay: Inhibition of human JNK1; details: concentration not given here
[2] = biological target: Mitogen-activated protein kinase kinase kinase kinase 4 (Homo sapiens) (UniProt O95819); assay: Inhibition of human HGK; details: concentration not given here
[3] = biological target: T1, Serine/threonine-protein kinase TAO2 (Homo sapiens) (UniProt Q9UL54); assay: Inhibition of human TAO2; details: concentration not given here
T1 sequence (whole entry): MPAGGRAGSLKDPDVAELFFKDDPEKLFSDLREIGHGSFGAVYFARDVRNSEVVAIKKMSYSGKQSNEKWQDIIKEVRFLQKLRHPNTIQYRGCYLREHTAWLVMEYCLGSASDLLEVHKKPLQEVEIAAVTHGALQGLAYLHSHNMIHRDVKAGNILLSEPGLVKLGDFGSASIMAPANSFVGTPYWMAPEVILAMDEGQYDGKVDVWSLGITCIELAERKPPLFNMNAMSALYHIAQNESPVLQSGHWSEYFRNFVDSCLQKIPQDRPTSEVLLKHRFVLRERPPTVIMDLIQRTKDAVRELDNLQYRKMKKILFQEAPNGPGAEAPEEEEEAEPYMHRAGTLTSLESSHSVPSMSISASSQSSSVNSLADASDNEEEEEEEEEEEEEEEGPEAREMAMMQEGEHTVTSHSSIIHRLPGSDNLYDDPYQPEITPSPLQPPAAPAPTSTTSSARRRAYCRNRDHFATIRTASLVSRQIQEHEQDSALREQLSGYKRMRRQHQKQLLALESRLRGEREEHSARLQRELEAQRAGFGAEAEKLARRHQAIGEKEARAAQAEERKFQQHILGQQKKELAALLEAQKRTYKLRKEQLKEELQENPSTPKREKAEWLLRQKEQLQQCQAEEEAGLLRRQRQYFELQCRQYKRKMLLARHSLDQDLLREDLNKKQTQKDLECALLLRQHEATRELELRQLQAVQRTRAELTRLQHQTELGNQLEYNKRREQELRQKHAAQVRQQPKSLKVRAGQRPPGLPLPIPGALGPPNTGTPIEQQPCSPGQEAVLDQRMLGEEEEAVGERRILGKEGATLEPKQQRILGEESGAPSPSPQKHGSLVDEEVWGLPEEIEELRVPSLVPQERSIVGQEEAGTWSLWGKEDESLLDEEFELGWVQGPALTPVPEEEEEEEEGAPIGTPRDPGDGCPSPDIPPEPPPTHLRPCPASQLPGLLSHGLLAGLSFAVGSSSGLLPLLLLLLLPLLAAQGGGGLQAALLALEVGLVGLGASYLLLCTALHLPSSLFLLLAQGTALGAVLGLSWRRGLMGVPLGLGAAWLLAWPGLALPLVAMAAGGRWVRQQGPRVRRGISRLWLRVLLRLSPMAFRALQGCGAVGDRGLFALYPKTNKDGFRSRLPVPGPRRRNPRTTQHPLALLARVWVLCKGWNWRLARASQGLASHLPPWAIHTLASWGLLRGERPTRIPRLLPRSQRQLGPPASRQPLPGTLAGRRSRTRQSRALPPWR

[4] = biological target: T1, Serine/threonine-protein kinase TAO2 (Homo sapiens); assay: Inhibition of TAOK2 in human U2OS cells assessed as inhibition of cellular autophagy measured as P62 accumulation at 50 uM after 24 hrs by western blot analysis; type: cell-based
Summary of the method: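 GFP–LC3-expressing U2OS cells were treated for 24 h with compound at 50 µM or with DMSO alone. p62 (SQSTM1) abundance was then assessed by Western blotting as a readout of autophagic degradation.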

[5] = biological target: T2, Interleukin-1 receptor-associated kinase 4 (Homo sapiens) (UniProt Q9NWZ3); assay: Inhibition of human IRAK4; details: concentration not given here
T2 sequence (whole entry): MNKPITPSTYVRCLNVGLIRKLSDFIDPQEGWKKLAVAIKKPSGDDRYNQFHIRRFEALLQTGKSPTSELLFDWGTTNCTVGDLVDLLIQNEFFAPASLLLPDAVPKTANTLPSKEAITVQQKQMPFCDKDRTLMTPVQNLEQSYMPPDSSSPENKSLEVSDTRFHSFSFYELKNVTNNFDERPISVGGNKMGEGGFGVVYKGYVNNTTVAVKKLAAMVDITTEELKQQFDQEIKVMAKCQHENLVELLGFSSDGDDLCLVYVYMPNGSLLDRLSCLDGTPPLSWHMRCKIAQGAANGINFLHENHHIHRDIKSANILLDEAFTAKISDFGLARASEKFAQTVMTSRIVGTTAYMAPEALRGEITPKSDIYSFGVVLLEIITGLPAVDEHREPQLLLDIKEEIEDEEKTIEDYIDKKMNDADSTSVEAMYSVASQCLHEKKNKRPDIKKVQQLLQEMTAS

[6] = biological target: T1, Serine/threonine-protein kinase TAO2 (Homo sapiens); assay: Inhibition of TAOK2 in human U2OS cells assessed as inhibition of cellular autophagy measured as GFP-LC3 accumulation at 50 uM after 24 hrs by flow cytometric analysis; type: cell-based
Summary of the method: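 U2OS cells stably expressing GFP–LC3 were exposed to compound at 50 µM in the medium for 24 h. GFP fluorescence was read by flow cytometry. The median value from 20,000 cells per condition was normalized to DMSO vehicle within each experiment. Data are mean + SD of >2 independent experiments, compared with vehicle by unpaired t test.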

[7] = biological target: RAF proto-oncogene serine/threonine-protein kinase (Homo sapiens) (UniProt P04049); assay: Inhibition of human RAF-1; details: concentration not given here
[8] = biological target: Cyclin-dependent kinase 1 (Homo sapiens) (UniProt P06493); assay: Inhibition of human CDK1; details: concentration not given here
Sequence of Cyclin-dependent kinase 1 (Homo sapiens) (P06493 whole entry, looked up): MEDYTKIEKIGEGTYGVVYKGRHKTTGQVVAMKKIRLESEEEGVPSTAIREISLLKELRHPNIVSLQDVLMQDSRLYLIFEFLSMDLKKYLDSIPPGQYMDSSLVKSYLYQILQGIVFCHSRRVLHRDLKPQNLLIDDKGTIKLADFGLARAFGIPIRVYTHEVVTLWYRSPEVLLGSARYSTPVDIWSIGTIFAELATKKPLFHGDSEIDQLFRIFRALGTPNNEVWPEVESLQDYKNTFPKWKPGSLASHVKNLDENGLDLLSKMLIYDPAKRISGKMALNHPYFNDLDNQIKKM

Sequence of Mitogen-activated protein kinase 8 (Homo sapiens) (P45983 whole entry): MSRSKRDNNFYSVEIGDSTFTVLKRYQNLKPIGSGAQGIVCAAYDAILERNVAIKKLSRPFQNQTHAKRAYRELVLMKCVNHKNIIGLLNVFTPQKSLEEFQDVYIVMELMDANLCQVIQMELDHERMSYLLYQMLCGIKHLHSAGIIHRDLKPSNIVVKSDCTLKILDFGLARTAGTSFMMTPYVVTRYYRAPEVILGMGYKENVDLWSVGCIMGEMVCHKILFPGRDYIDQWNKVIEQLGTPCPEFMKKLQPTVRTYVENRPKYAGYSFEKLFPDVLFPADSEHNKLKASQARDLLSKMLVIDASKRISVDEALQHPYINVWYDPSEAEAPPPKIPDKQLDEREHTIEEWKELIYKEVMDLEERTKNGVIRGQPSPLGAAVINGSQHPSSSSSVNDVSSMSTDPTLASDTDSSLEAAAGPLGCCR
Sequence of Mitogen-activated protein kinase kinase kinase kinase 4 (Homo sapiens) (O95819 2-1239 limits assumed): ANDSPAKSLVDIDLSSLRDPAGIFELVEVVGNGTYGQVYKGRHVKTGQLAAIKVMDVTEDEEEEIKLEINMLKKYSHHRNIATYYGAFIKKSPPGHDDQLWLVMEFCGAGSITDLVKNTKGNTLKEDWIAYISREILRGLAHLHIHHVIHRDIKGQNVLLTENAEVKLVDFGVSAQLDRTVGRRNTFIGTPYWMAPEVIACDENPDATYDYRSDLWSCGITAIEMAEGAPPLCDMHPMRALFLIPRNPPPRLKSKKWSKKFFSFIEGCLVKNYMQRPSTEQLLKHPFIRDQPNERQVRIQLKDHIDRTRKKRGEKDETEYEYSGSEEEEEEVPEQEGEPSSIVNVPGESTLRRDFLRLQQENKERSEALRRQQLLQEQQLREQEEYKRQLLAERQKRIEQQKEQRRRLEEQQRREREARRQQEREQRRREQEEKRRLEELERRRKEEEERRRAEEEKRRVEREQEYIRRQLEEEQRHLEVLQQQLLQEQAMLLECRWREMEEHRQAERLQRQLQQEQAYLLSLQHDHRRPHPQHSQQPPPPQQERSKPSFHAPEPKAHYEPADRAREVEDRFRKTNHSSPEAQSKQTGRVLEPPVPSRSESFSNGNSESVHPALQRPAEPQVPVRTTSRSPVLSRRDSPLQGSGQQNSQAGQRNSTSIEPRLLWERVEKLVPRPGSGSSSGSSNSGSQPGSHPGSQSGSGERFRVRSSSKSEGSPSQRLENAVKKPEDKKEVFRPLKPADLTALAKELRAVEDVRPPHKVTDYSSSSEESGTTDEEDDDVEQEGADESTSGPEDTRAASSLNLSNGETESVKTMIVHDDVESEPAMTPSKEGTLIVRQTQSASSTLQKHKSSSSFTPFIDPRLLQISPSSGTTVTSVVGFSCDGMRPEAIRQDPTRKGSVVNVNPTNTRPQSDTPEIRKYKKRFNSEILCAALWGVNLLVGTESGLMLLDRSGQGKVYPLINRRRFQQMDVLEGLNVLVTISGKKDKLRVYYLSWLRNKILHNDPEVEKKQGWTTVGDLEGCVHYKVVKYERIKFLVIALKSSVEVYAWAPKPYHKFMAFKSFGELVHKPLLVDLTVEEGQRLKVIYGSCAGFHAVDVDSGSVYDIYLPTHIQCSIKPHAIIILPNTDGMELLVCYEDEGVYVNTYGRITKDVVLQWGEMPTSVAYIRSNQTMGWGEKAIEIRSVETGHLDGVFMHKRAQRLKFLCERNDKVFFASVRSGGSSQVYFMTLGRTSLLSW
Sequence of RAF proto-oncogene serine/threonine-protein kinase (Homo sapiens) (P04049 whole entry): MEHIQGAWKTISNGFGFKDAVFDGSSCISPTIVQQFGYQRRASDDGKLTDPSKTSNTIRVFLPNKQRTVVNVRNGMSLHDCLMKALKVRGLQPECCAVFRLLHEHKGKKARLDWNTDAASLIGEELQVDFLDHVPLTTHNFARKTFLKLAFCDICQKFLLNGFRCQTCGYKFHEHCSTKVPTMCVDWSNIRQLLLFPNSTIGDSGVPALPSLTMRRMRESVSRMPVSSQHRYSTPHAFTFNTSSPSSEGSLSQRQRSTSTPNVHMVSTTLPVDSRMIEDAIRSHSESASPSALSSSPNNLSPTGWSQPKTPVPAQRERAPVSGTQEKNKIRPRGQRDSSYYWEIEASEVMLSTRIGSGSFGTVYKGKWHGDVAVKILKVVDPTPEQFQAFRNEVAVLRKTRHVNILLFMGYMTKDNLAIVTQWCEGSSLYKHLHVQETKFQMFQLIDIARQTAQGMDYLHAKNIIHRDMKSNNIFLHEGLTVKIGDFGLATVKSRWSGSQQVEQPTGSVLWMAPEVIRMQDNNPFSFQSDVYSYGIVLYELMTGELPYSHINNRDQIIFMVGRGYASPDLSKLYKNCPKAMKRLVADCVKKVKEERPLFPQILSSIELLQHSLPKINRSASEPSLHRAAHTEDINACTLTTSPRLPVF

Structure (SMILES)	inhibition [3] [%]	inhibition [4]	inhibition [6]	also measured
CCC(=O)Nc1nc(C)c(-c2csc(Nc3cc(OC)ccc3OC)n2)s1	> 50	inactive	Active	inhibition [1]: > 50%; inhibition [2]: > 50%; inhibition [5]: > 50%; inhibition [7]: > 50%; inhibition [8]: > 50%
c1cc2[nH]c3c(c2c2nonc12)CCCC3			Active	
CS(=O)(=O)c1ccc2nc(NC(=O)CCCOc3ccc(Cl)cc3)sc2c1	> 50	Active	Active	
CCOCCCn1c(=S)[nH]c2cc(C(=O)NCC3COc4ccccc4O3)ccc2c1=O (stereo not given)	> 50	Active	Active	
Cc1ccc(C(=O)CSc2nnc(-c3ccncc3)[nH]2)c(C)c1			Active	
O=C(O)c1cc(-c2ccc(-c3ccccc3[N+](=O)[O-])o2)nc2ccc3ccccc3c12			Active	
Cc1ccc(NCCCC(=O)N/N=C/c2cc(Br)cc(Br)c2O)cc1			Active	
O=C(NCC1COc2ccccc2O1)c1ccc(NC(=O)c2ccco2)cc1 (stereo not given)		Active	Active	
